Results on twelve compounds are retold here after ChEMBL document CHEMBL3244012, “Guanylhydrazones with potential antileukemic activity. 2. Synthesis and structure-activity relationships of analogues of 4,4'-diacetyl-N,N'-diphenylurea bis(guanylhydrazone)” (J Med Chem, 1978).

The subject of one data set is L1210. In words: Antitumor activity against mouse L1210 cells allografted in DBA/2J mouse assessed as survival at 30 mg/kg, ip dosed once daily on days 1 to 3 (reference value: 8.2 +/- 1.1 days). The format is functional. Particulars: route intraperitoneal.
The test system of the next data set is TA3. Briefly: Cytotoxicity against mouse TA3 cells assessed as growth inhibition after 3 days. The format is functional. As to conditions: TA3, 72 h, read-out: ID50 (the source's name). The procedure, abridged:
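Mouse mammary adenocarcinoma TA-3 cells grown in stationary tubes in RPMI 1640 with 10% horse serum; 50 000 cells inoculated with compound in medium, incubated upright 3 days. Growth read by protein assay; control growth six- to tenfold. Five tubes per concentration; inhibitory compounds retested at least twice. ID50 = 50% inhibitory concentration, between-test variation within ±10%.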

Data set [1] concerns the target T1, DNA polymerase alpha catalytic subunit (Mus musculus) (UniProt P33609).
T1 sequence (whole entry): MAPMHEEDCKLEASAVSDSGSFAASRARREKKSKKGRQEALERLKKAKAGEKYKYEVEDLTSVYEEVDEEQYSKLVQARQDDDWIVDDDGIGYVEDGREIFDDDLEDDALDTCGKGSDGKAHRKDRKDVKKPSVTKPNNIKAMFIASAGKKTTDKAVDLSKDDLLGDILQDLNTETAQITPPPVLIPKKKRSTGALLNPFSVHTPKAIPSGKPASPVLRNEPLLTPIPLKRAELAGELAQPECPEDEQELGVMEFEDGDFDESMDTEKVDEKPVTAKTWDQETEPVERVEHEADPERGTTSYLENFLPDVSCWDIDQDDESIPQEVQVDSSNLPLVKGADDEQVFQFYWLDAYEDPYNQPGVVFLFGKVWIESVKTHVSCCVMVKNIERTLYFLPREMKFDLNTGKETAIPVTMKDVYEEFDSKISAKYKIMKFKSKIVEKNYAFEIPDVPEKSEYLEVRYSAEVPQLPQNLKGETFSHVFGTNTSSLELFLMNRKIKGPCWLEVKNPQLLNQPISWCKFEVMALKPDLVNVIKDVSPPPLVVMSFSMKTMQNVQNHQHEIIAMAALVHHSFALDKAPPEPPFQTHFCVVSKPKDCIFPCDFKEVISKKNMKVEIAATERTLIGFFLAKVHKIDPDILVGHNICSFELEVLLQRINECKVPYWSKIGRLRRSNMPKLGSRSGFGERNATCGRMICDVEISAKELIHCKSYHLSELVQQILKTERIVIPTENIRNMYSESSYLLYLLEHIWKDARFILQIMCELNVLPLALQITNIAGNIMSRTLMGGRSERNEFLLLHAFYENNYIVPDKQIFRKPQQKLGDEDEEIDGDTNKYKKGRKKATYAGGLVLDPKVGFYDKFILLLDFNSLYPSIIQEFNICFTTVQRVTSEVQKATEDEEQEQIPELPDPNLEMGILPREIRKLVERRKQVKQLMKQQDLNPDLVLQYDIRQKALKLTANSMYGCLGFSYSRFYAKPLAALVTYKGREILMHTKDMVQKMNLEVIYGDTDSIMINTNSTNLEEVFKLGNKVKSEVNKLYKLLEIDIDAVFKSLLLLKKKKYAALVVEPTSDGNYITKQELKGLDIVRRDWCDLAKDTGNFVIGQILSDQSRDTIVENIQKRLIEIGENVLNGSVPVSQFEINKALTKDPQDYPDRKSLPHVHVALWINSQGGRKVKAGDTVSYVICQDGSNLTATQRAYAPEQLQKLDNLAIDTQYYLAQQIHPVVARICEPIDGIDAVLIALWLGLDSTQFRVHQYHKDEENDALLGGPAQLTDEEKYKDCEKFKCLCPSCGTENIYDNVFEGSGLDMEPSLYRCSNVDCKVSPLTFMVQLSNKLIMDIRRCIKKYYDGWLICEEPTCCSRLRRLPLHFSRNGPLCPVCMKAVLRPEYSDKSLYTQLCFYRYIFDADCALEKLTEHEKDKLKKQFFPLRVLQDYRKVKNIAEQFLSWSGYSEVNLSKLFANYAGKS
In words: Inhibition of DNA polymerase alpha isolated from mouse L1210 cells assessed as reduction in DNA synthesis by cell-free system based assay. The procedure, abridged: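 DNA polymerase α taken as a crude extract of mouse L1210 leukemia cells, assayed in a Bollum-type cell-free DNA synthesis system. Compounds added at different concentrations to the assay mixture before enzyme; initial reaction velocity measured.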

Data set [2] is described as follows: Solubility in aqueous solvents. It counts as physicochemical. As to conditions: buffer.

With `C/C(=N\NC(=N)N)c1ccc(NC(=O)Nc2ccc(/C(C)=N/NC(=N)N)cn2)nc1`, in the data set on L1210, the Survival came to 11 days. Further, the IC50 in the data set on TA3 was found to be 7 µM. Besides, the inhibitory concentration in data set [1] was 160 µM.

For the compound `C/C(=N\O)c1ccc(NC(=O)Nc2ccc(/C(C)=N/O)cc2)cc1`, the solubility entry in data set [2] is given as “Insoluble”.

As to `Br.Br.C/C(=N/NC(=N)N)c1ccc(CNC(=O)N(Cc2ccc(/C(C)=N/NC(=N)N)cc2)N=O)cc1`, in the data set with L1210, the Survival came out at 10.5 days. In addition, in the data set with TA3, the IC50 was greater than 100 µM. Besides, the inhibitory concentration in data set [1] stood at 230 µM.

As for `C/C(=N\NC(=N)N)c1ccc(N(C)C(=O)N(C)c2ccc(/C(C)=N/NC(=N)N)cc2)cc1`, the Survival in the data set with L1210 was found to be 1.7 days. For the same compound, the IC50 in the data set with TA3 turned out to be 100 µM. In addition, the inhibitory concentration in data set [1] turned out to be 310 µM.

In the case of `C/C(=N\NC(=N)N)c1ccc(NC(=O)Nc2ccc(/C(C)=N/NC(=N)N)cn2)cc1`, in the data set on L1210, the Survival is 11.3 days. For the same compound, the IC50 in the data set with TA3 came out at 7 µM.

In the case of `Br.Br.C/C(=N\NC(=N)N)c1ccc(NC(=O)N(C)c2ccc(/C(C)=N/NC(=N)N)cc2)cc1`, the Survival in the data set on L1210 turned out to be 14.3 days. In addition, in the data set with TA3, the IC50 was 180 µM. Also, the inhibitory concentration in data set [1] came to 80 µM.

On to `Br.Br.C/C(=N/NC(=N)N)c1ccc(NC(=O)NCc2ccc(/C(C)=N/NC(=N)N)cc2)cc1`, for which, in the data set with L1210, the Survival came out at 23 days. In addition, the IC50 with TA3 was determined as 20 µM. Besides, the inhibitory concentration in data set [1] came to 110 µM.

Regarding `Br.Br.C/C(=N\NC(=N)N)c1ccc(CNC(=O)NCc2ccc(/C(C)=N/NC(=N)N)cc2)cc1`, in the data set with L1210, the Survival was determined as 10.7 days. Also, the IC50 in the data set on TA3 was determined as 90 µM.

Take `C/C(=N/NC(=N)N[N+](=O)[O-])c1ccc(NC(=O)Nc2ccc(/C(C)=N\NC(=N)N[N+](=O)[O-])cc2)cc1`: the solubility entry in data set [2] was “Insoluble”.

As to `C/C(=N\NC(=N)N)c1ccc(NC(=O)Nc2ccc(/C(C)=N/NC(=N)N)cc2)cc1`, in the data set with TA3, the IC50 was 6 µM. Moreover, the inhibitory concentration in data set [1] was 60 µM.

On to `C/C(=N\NC(=N)N)c1ccc(NC(=O)Oc2ccc(/C(C)=N/NC(=N)N)cc2)cc1`, for which the IC50 with TA3 is 180 µM. Besides, the inhibitory concentration in data set [1] worked out at 170 µM.

In the case of `C/C(=N/NC(N)=S)c1ccc(NC(=O)Nc2ccc(/C(C)=N/NC(N)=S)cc2)cc1`, in data set [2], the solubility result is listed as “Insoluble”.
